High-throughput results deposited in PubChem BioAssay by several laboratories.
PostGolgi yeast = growth inhibition of a yeast mutant, post-Golgi transport screen. post-Golgi transport phenotypic cell assay. inhibition, % at 10 µM. hit rate 0.9% among 98,000. AID 739;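 also: yeast cells grown in 1536-well plates; yeast grown about 18 h at 30C before absorbance read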
Rev-RRE block = HIV Rev-RRE protein-RNA interaction inhibition; Rev peptide-RRE RNA binding, FRET; inhibition, % at 8 µM; AID 704; P05866; hit rate 0.79% among 97,000;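 active = inhibition above the screen-wide mean plus 3 SD, cut at about 35% in these data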
Target sequence (P05866 whole entry, looked up): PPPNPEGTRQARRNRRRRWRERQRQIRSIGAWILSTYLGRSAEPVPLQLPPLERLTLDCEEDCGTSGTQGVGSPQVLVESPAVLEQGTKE
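Test system: Cy5-tagged RRE RNA duplex with fluorescein-tagged Rev peptide; Probe or stimulus: labelled Rev peptide; Schedule: 5 min preincubation and 15 min binding, 25 °C; Signal: FRET fluorescence readout; Evaluation: % inhibition from 671/540 nm acceptor-to-donor ratio, scaled between controls; Control set: DMSO and neomycin B.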
PostGolgi ctrl = growth of the yeast control strain, post-Golgi counter-screen. inhibition, % at 10 µM. hit rate 5% among 98,000. AID 738. efflux-deficient yeast background strain, growth absorbance A615, 16 h
EphB4 antag = blocks human EphB4 binding to ephrin-B2 | P54760 | EphB4 LBD / TNYL-RAW-Alexa532 peptide, fluorescence polarization | inhibition, % at 7 µM | hit rate 0.15% among 97,000 | AID 720;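 active = inhibition above the screen-wide mean inhibition plus 3 SD, cut at about 15% in these data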
PLK1 kinase inh = blocks human PLK1 kinase activity; hit rate 0.53% among 97,000; P53350; recombinant PLK1 kinase, TR-FRET peptide phosphorylation; inhibition, % at 10 µM; AID 619;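 active = inhibition of 50% or more in the single-concentration screen; inactive = inhibition below 50%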
Target sequence (P53350 whole entry, looked up): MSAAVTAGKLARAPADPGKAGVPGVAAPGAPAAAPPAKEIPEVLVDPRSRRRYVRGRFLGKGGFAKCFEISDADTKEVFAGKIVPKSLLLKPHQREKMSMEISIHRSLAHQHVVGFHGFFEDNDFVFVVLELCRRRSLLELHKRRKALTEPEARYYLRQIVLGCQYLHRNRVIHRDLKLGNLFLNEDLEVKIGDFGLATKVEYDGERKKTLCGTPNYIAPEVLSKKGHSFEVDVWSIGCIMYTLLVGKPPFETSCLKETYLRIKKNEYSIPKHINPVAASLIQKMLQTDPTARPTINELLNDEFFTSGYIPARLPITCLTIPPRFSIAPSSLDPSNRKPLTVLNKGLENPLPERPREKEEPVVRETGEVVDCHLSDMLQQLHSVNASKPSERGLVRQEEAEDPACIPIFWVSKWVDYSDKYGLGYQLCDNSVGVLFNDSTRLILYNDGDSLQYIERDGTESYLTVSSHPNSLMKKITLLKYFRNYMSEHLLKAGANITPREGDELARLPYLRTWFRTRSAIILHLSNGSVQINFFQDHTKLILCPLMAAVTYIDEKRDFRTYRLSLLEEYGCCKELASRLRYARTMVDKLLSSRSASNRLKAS
Plk1 PBD FP = blocks phosphopeptide binding to human Plk1 polo box domain. P53350. Plk1 PBD phosphopeptide binding, fluorescence polarization. inhibition, %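 (tested at about 20 µM)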. hit rate 0.13% among 97,000; in the data active = inhibition above about 34%, passing the limit was not always enough
Numbers stand for hits. In the library only some 6.4% were active in any assay of this set; here they are far more common. Rule as the data show it, unless noted: active = inhibition above about 30%; inactive = the rest.

Results for CCC(Sc1nc(N)c(NC(=O)c2ccc(OC)c(OC)c2)c(=O)[nH]1)C(=O)OC (centres undefined) ?
PostGolgi yeast: inactive; Rev-RRE block: inactive; PostGolgi ctrl: inactive; EphB4 antag: inactive; PLK1 kinase inh: inactive; Plk1 PBD FP: inactive

How did COc1ccc(CONS(=O)(=O)c2ccc(NC(C)=O)cc2)cc1Cl do in these assays?
PostGolgi yeast: inactive; Rev-RRE block: inactive; PostGolgi ctrl: inactive; EphB4 antag: inactive; PLK1 kinase inh: inactive; Plk1 PBD FP: inactive

Results for CCN1CCc2c(C#N)c(N3CCOCC3)nc(NCc3ccccc3)c2C1 ?
PostGolgi yeast: inactive; Rev-RRE block: inactive; PostGolgi ctrl: 35.9; EphB4 antag: inactive; PLK1 kinase inh: inactive; Plk1 PBD FP: inactive

Results for CC(C)(C)c1cc(-c2ccco2)c(C#N)c(SCC#N)n1 ?
PostGolgi yeast: inactive; Rev-RRE block: inactive; PostGolgi ctrl: inactive; EphB4 antag: inactive; PLK1 kinase inh: inactive; Plk1 PBD FP: inactive

What do the screens show for `COc1cc(NC(=O)c2c3c(nc4ccccc24)CCC3)cc(OC)c1`?
PostGolgi yeast: inactive; Rev-RRE block: inactive; PostGolgi ctrl: inactive; EphB4 antag: inactive; PLK1 kinase inh: inactive; Plk1 PBD FP: inactive

What do the screens show for `CC(C)(C)Sc1nc(O)cc(=O)[nH]1`?
PostGolgi yeast: inactive; Rev-RRE block: inactive; PostGolgi ctrl: inactive; EphB4 antag: inactive; PLK1 kinase inh: inactive; Plk1 PBD FP: inactive

Results for CN(C)c1ccc(/C=N/N2C(=S)SC(C)(C)C2N(O)C(=O)Nc2ccc([N+](=O)[O-])cc2)cc1 (centres undefined) ?
PostGolgi yeast: inactive; Rev-RRE block: inactive; PostGolgi ctrl: inactive; EphB4 antag: inactive; PLK1 kinase inh: inactive; Plk1 PBD FP: inactive

Results for CCOC(=O)C1=C(c2ccccc2)N2CCS(=O)(=O)N=C2S1 ?
PostGolgi yeast: inactive; Rev-RRE block: inactive; PostGolgi ctrl: inactive; EphB4 antag: 16.1; PLK1 kinase inh: inactive; Plk1 PBD FP: inactive

How did Oc1ccc(CNCC2COc3ccccc3O2)cc1 (centres undefined) do in these assays?
PostGolgi yeast: inactive; Rev-RRE block: inactive; PostGolgi ctrl: inactive; EphB4 antag: inactive; PLK1 kinase inh: inactive; Plk1 PBD FP: inactive

How did CC(C)C(c1nnnn1C1CCCC1)N1CCN(C(=O)c2ccco2)CC1 (centres undefined) do in these assays?
PostGolgi yeast: inactive; Rev-RRE block: inactive; PostGolgi ctrl: inactive; EphB4 antag: inactive; PLK1 kinase inh: inactive; Plk1 PBD FP: inactive

What do the screens show for `CCN(CC)S(=O)(=O)c1ccc(NC2c3ccccc3C(=O)N2Cc2ccc3c(c2)OCO3)cc1` (centres undefined)?
PostGolgi yeast: inactive; Rev-RRE block: inactive; PostGolgi ctrl: inactive; EphB4 antag: inactive; PLK1 kinase inh: 66; Plk1 PBD FP: inactive

What do the screens show for `CCCNS(=O)(=O)c1ccc(CCC(=O)N2CCOCC2)cc1`?
PostGolgi yeast: inactive; Rev-RRE block: inactive; PostGolgi ctrl: inactive; EphB4 antag: inactive; PLK1 kinase inh: inactive; Plk1 PBD FP: inactive

Results for COc1ccc(OC)c(-n2c(SC)nnc2-c2c[nH]c3ccccc23)c1 ?
PostGolgi yeast: inactive; Rev-RRE block: inactive; PostGolgi ctrl: inactive; EphB4 antag: inactive; PLK1 kinase inh: 67.5; Plk1 PBD FP: inactive

How did CC1(C)CC(=O)C=C(NNC(=O)c2ccccc2O)C1 do in these assays?
PostGolgi yeast: inactive; Rev-RRE block: 36; PostGolgi ctrl: inactive; EphB4 antag: inactive; PLK1 kinase inh: inactive; Plk1 PBD FP: inactive

Results for N#Cc1c(N)nc(SCc2ccccc2)c(C#N)c1-c1ccco1 ?
PostGolgi yeast: inactive; Rev-RRE block: inactive; PostGolgi ctrl: 37; EphB4 antag: inactive; PLK1 kinase inh: inactive; Plk1 PBD FP: inactive

Results for CC(C)c1cc(Br)ccc1OCCCN1C(=O)NC(C)(C)C1=O ?
PostGolgi yeast: inactive; Rev-RRE block: inactive; PostGolgi ctrl: 37.5; EphB4 antag: inactive; PLK1 kinase inh: inactive; Plk1 PBD FP: inactive

Results for CC1=C(C#N)C(=O)N(C)C(C)(C)C1 ?
PostGolgi yeast: inactive; Rev-RRE block: inactive; PostGolgi ctrl: inactive; EphB4 antag: inactive; PLK1 kinase inh: inactive; Plk1 PBD FP: inactive

Results for CC(C)CC(c1nnnn1CC1CCCO1)N1CCN(c2cccc(Cl)c2)CC1 (centres undefined) ?
PostGolgi yeast: inactive; Rev-RRE block: inactive; PostGolgi ctrl: 33.7; EphB4 antag: inactive; PLK1 kinase inh: inactive; Plk1 PBD FP: inactive

How did C=CCc1ccccc1OCC(O)CN1CCN(Cc2ccc3c(c2)OCO3)CC1 (centres undefined) do in these assays?
PostGolgi yeast: 99.1; Rev-RRE block: inactive; PostGolgi ctrl: 45.1; EphB4 antag: inactive; PLK1 kinase inh: inactive; Plk1 PBD FP: inactive

What do the screens show for `CC(=O)OCCNc1cc(N2CCN(C)CC2)c2noc3c2c1C(=O)c1ccccc1-3`?
PostGolgi yeast: inactive; PostGolgi ctrl: inactive

How did COc1ccc(N2CCN(C(c3nnnn3CCc3ccccc3)C(C)C)CC2)cc1 (centres undefined) do in these assays?
PostGolgi yeast: inactive; Rev-RRE block: inactive; PostGolgi ctrl: 35; EphB4 antag: inactive; PLK1 kinase inh: inactive; Plk1 PBD FP: inactive

What do the screens show for `Cc1c(C(=O)c2no[n+]([O-])c2C(=O)c2cnn(C)c2C)cnn1C`?
PostGolgi yeast: inactive; Rev-RRE block: inactive; PostGolgi ctrl: inactive; EphB4 antag: inactive; PLK1 kinase inh: inactive; Plk1 PBD FP: inactive

Results for COc1ccc(Br)cc1C(=O)O ?
PostGolgi yeast: inactive; PostGolgi ctrl: inactive

How did CC(c1nnc(SCC(=O)N2CC(=O)Nc3ccccc32)n1Cc1ccccc1)N(C)C (centres undefined) do in these assays?
PostGolgi yeast: inactive; Rev-RRE block: inactive; PostGolgi ctrl: inactive; EphB4 antag: inactive; PLK1 kinase inh: inactive; Plk1 PBD FP: inactive

How did CCOCCCNc1nc2c(C)cccn2c(=O)c1/C=C1\SC(=S)N(CC(C)C)C1=O do in these assays?
PostGolgi yeast: inactive; Rev-RRE block: 43.6; PostGolgi ctrl: inactive; EphB4 antag: inactive; PLK1 kinase inh: inactive; Plk1 PBD FP: inactive

How did CCOc1ccc(S(=O)(=O)N2Cc3ccccc3CC2C(=O)NCCCn2ccnc2)cc1 (centres undefined) do in these assays?
PostGolgi yeast: inactive; Rev-RRE block: inactive; PostGolgi ctrl: 34; EphB4 antag: inactive; PLK1 kinase inh: inactive; Plk1 PBD FP: inactive

What do the screens show for `COc1cccc(NS(=O)(=O)c2ccc3[nH]cc(C(=O)NCCC(C)C)c(=O)c3c2)c1`?
PostGolgi yeast: inactive; Rev-RRE block: inactive; PostGolgi ctrl: 41; EphB4 antag: inactive; PLK1 kinase inh: inactive; Plk1 PBD FP: inactive

What do the screens show for `CCOC(=O)C1Cn2c(nc3c(c2=O)C2(CCCC2)Cc2ccccc2-3)S1` (centres undefined)?
PostGolgi yeast: inactive; Rev-RRE block: inactive; PostGolgi ctrl: 38; EphB4 antag: inactive; PLK1 kinase inh: inactive; Plk1 PBD FP: inactive

How did O=C1CSC(c2ccccn2)N1Cc1cn2ccccc2n1 (centres undefined) do in these assays?
PostGolgi yeast: inactive; Rev-RRE block: inactive; PostGolgi ctrl: inactive; EphB4 antag: inactive; PLK1 kinase inh: inactive; Plk1 PBD FP: inactive

Results for O=[N+]([O-])c1ccc(NCCCNS(=O)(=O)c2ccc(Cl)cc2)c(Cl)c1 ?
PostGolgi yeast: 36; Rev-RRE block: inactive; PostGolgi ctrl: 72; EphB4 antag: inactive; PLK1 kinase inh: inactive; Plk1 PBD FP: inactive
